Measured values reported in publication PMC9233738 (Bioorganic & medicinal chemistry, 2022).
Converted amounts (≈) assume the structure as drawn. “Also recorded” adds a separate entry of the source. Like-named read-outs stand apart in the source and are kept apart here.

Columns and labels:
[1] = system: chloroquine-resistant Dd2 strain; assay: Antiplasmodial activity against chloroquine-resistant Dd2 strain; assay type: cell-based, Plasmodium falciparum; settings: for antimalarial activity / potency (in words): qualitative statement
[2] = system: HepG2 human hepatoma cells; assay: Cytotoxicity, HepG2 cells, MTS cell proliferation assay; assay type: cell-based; settings: for EC50: read-out: HepG2 EC50; for Selectivity: SI = EC50(HepG2)/EC50(Dd2)
How it was run: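 HepG2 human hepatoma cells were seeded at 2,500 cells/well and pre-incubated for 24 h. Serial dilutions of test compound (0–40 μM range) were then added, followed by a further 48 h incubation.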

[3] = Aqueous solubility, Biomek FX with pION μSOL evolution software; assay type: physicochemical; settings: for solubility: pH 6.5
[4] = Aqueous solubility at pH 2.0, in-house HPLC assay; assay type: physicochemical

**Q.** What does the source list for “1-(3,4-Difluorophenyl)-2-(1,4-dihydro-2H-spiro[phenanthrene-3,4’-piperidin]-1’-yl)ethan-1-one [Compound 5g]”?
**A.** EC50 ([1]; read-out: Dd2 EC50, chloroquine-resistant Dd2 strain): > 2.5 µM; EC50 ([2]; HepG2 cells, 48 h incubation, MTS, n = 3): > 20 µM; Solubility pH 6.5 ([3]; pH 6.5, Table 6): ^*** (For 20 μM < solubility ≤ 40 μM)

**Q.** Which EC50 ([2]; Homo sapiens, HepG2, 48 h) does the source give for OC(CN1CCC2(CC1)CC(O)c1ccc3ccccc3c1O2)c1ccc(F)c(F)c1 (stereo not shown) [Compound 1] here?
**A.** Its EC50 is > 20 µM.

**Q.** And the Selectivity [2]?
**A.** The Selectivity was >53.3.

**Q.** Which solubility ([4]; aqueous medium at pH 2.0, pH 2) does the source give for O=C1CC2(CCN(Cc3ccccc3)CC2)Oc2c1ccc1ccccc21 [Compound 2c, 1’-Benzylspiro[benzo[h]chromene-2,4’-piperidin]-4(3H)-one] here?
**A.** The solubility was ≥ 80 µM.

**Q.** What about the solubility ([3]; aqueous medium) of the same molecule?
**A.** The solubility was 40 to 80 µM (≈ 14.3 to 28.6 µg/mL).

**Q.** For O=C1CC2(CCN(CCc3ccccc3)CC2)Oc2c1ccc1ccccc21 [Compound 2d, 1’-Phenethylspiro[benzo[h]chromene-2,4’-piperidin]-4(3H)-one], which solubility ([4]; aqueous medium at pH 2.0, pH 2) is on record?
**A.** Its solubility is ≥ 80 µM.

**Q.** And the solubility ([3]; aqueous medium)?
**A.** Its solubility is 40 to 80 µM (≈ 14.9 to 29.7 µg/mL).

**Q.** Which results are given for O=C1CC2(CCN(CCC3CCCCC3)CC2)Oc2c1ccc1ccccc21 [Compound 2e, 1’-(2-Cyclohexylethyl)spiro[benzo[h]chromene-2,4’-piperidin]-4(3H)-one]?
**A.** Selectivity [2]: > 30; solubility ([4]; aqueous solution, pH 2): 20 to 40 µM (≈ 7.55 to 15.1 µg/mL); solubility ([3]; aqueous solution): 10 to 20 µM (≈ 3.78 to 7.55 µg/mL)

**Q.** Which results are given for O=C1CC2(CCN(CCCc3ccccc3)CC2)Oc2c1ccc1ccccc21 [Compound 2f, 1’-(3-Phenylpropyl)spiro[benzo[h]chromene-2,4’-piperidin]-4(3H)-one]?
**A.** solubility ([4]; aqueous medium at pH 2.0, pH 2): 40 to 80 µM (≈ 15.4 to 30.8 µg/mL); solubility ([3]; aqueous medium): 20 to 40 µM (≈ 7.71 to 15.4 µg/mL)

**Q.** What does the source list for O=C(CN1CCC2(CC1)CC(=O)c1ccc3ccccc3c1O2)c1ccc(F)c(F)c1 [Compound 2g, 1’-(2-(3,4-Difluorophenyl)-2-oxoethyl)spiro[benzo[h]chromene-2,4’-piperidin]-4(3H)-one]?
**A.** solubility ([4]; aqueous solution, pH 2): 40 to 80 µM (≈ 16.9 to 33.7 µg/mL); solubility ([3]; aqueous solution): 40 to 80 µM (≈ 16.9 to 33.7 µg/mL)

**Q.** With O=C1CC2(CCN(CCc3ccc(F)c(F)c3)CC2)Oc2c1ccc1ccccc21 [Compound 2h, 1’-(3,4-Difluorophenethyl)spiro[benzo[h]chromene-2,4’-piperidin]-4(3H)-one] as the molecule, how does the solubility ([3]; aqueous solution) read?
**A.** Its solubility is 10 to 20 µM (≈ 4.07 to 8.15 µg/mL).

**Q.** With O=C1CC2(CCN(C(=O)Cc3ccc(F)c(F)c3)CC2)Oc2c1ccc1ccccc21 [Compound 2l, 1’-(2-(3,4-Difluorophenyl)acetyl)spiro[benzo[h]chromene-2,4’-piperidin]-4(3H)-one] as the molecule, how does the “antimalarial activity / potency (in words)” value [1] read?
**A.** Its value is “completely lost”.

**Q.** Which Selectivity [2] does the source give for OC1CC2(CCNCC2)Oc2c1ccc1ccccc21 (stereo not shown) [Compound 3a, 3,4-Dihydrospiro[benzo[h]chromene-2,4’-piperidin]-4-ol] here?
**A.** Its Selectivity is >54.5.

**Q.** What about the solubility ([4]; aqueous solution, pH 2) of the same molecule?
**A.** The solubility was 40 to 80 µM (≈ 10.8 to 21.5 µg/mL).

**Q.** Which solubility ([4]; aqueous solution, pH 2) does the source give for CCN1CCC2(CC1)CC(O)c1ccc3ccccc3c1O2 (stereo not shown) [Compound 3b, 1’-Ethyl-3,4-dihydrospiro[benzo[h]chromene-2,4’-piperidin]-4-ol] here?
**A.** Its solubility is 20 to 40 µM (≈ 5.95 to 11.9 µg/mL).

**Q.** And the solubility ([3]; aqueous solution)?
**A.** Its solubility is 20 to 40 µM (≈ 5.95 to 11.9 µg/mL).

**Q.** Which solubility ([4]; aqueous medium at pH 2.0, pH 2) does the source give for OC1CC2(CCN(Cc3ccccc3)CC2)Oc2c1ccc1ccccc21 (stereo not shown) [Compound 3c, 1’-Benzyl-3,4-dihydrospiro[benzo[h]chromene-2,4’-piperidin]-4-ol] here?
**A.** The solubility was 40 to 80 µM (≈ 14.4 to 28.8 µg/mL).

**Q.** What about the solubility ([3]; aqueous medium) of the same molecule?
**A.** The solubility was 40 to 80 µM (≈ 14.4 to 28.8 µg/mL).

**Q.** With OC1CC2(CCN(CCc3ccccc3)CC2)Oc2c1ccc1ccccc21 (stereo not shown) [Compound 3d, 1’-Phenethyl-3,4-dihydrospiro[benzo[h]chromene-2,4’-piperidin]-4-ol] as the molecule, how does the solubility ([4]; aqueous medium at pH 2.0, pH 2) read?
**A.** Its solubility is 40 to 80 µM (≈ 14.9 to 29.9 µg/mL).

**Q.** And the solubility ([3]; aqueous medium)?
**A.** Its solubility is 40 to 80 µM (≈ 14.9 to 29.9 µg/mL).

**Q.** What does the source list for OC1CC2(CCN(CCC3CCCCC3)CC2)Oc2c1ccc1ccccc21 (stereo not shown) [Compound 3e, 1’-(2-Cyclohexylethyl)-3,4-dihydrospiro[benzo[h]chromene-2,4’-piperidin]-4-ol]?
**A.** EC50 ([1]; Plasmodium falciparum, DD2, read-out: Dd2 EC50, chloroquine-resistant Dd2 strain): 0.32 µM; solubility ([4]; aqueous solution, pH 2): 40 to 80 µM (≈ 15.2 to 30.4 µg/mL); solubility ([3]; aqueous solution): 20 to 40 µM (≈ 7.59 to 15.2 µg/mL)

**Q.** Which solubility ([4]; aqueous medium at pH 2.0, pH 2) does the source give for OC1CC2(CCN(CCCc3ccccc3)CC2)Oc2c1ccc1ccccc21 (stereo not shown) [Compound 3f, 1’-(3-Phenylpropyl)-3,4-dihydrospiro[benzo[h]chromene-2,4’-piperidin]-4-ol] here?
**A.** The solubility was ≥ 80 µM.

**Q.** And the solubility ([3]; aqueous medium)?
**A.** Its solubility is ≥ 80 µM.

**Q.** What does the source list for O=C(CN1CCC2(CC1)CC(O)c1ccc3ccccc3c1O2)c1ccc(F)c(F)c1 (stereo not shown) [Compound 3g, 1-(3,4-Difluorophenyl)-2-(4-hydroxy-3,4-dihydrospiro[benzo[h]chromene-2,4’-piperidin]-1’yl)ethanone]?
**A.** solubility ([4]; aqueous solution, pH 2): 20 to 40 µM (≈ 8.47 to 16.9 µg/mL); solubility ([3]; aqueous solution): 20 to 40 µM (≈ 8.47 to 16.9 µg/mL)

**Q.** For O=C(Cc1ccc(F)c(F)c1)N1CCC2(CC1)CC(O)c1ccc3ccccc3c1O2 (stereo not shown) [Compound 3l, 2-(3,4-Difluorophenyl)-1-(4-hydroxy-3,4-dihydrospiro[benzo[h]chromene-2,4’-piperidin]-1’yl)ethanone], which “antimalarial activity / potency (in words)” value [1] is on record?
**A.** Its value is “lacked antimalarial activity; also recorded: completely lost”.

**Q.** For O[C@H](CN1CCC2(CC1)C[C@@H](O)c1ccc3ccccc3c1O2)c1ccc(F)c(F)c1 [Compound 3mb], which Selectivity [2] is on record?
**A.** The Selectivity was <7.

**Q.** For O[C@@H](CN1CCC2(CC1)C[C@H](O)c1ccc3ccccc3c1O2)c1ccc(F)c(F)c1 [Compound 3mc, (S)-1’-((R)-2-(3,4-Difluorophenyl)-2-hydroxyethyl)-3,4-dihydrospiro[benzo[h]chromene-2,4’-piperidin]-4-ol], which EC50 ([2]; Homo sapiens, HepG2, 48 h) is on record?
**A.** The EC50 was > 20 µM.

**Q.** What about the Selectivity [2] of the same molecule?
**A.** The Selectivity was >15.

**Q.** What does the source list for O[C@H](CN1CCC2(CC1)C[C@H](O)c1ccc3ccccc3c1O2)c1ccc(F)c(F)c1 [Compound 3md, (S)-1’-((S)-2-(3,4-Difluorophenyl)-2-hydroxyethyl)-3,4-dihydrospiro[benzo[h]chromene-2,4’-piperidin]-4-ol]?
**A.** EC50 ([2]; Homo sapiens, HepG2, 48 h): > 20 µM; Selectivity [2]: > 11

**Q.** With c1ccc2c3c(ccc2c1)CCC1(CCNCC1)O3 [Compound 5a, 3,4-Dihydrospiro[benzo[h]chromene-2,4’-piperidine]] as the molecule, how does the solubility ([4]; aqueous solution, pH 2) read?
**A.** Its solubility is 40 to 80 µM (≈ 10.1 to 20.3 µg/mL).

**Q.** What about the solubility ([3]; aqueous solution) of the same molecule?
**A.** Its solubility is 20 to 40 µM (≈ 5.07 to 10.1 µg/mL).

**Q.** Which solubility ([4]; aqueous medium at pH 2.0, pH 2) does the source give for c1ccc(CN2CCC3(CCc4ccc5ccccc5c4O3)CC2)cc1 [Compound 5c, 1’-Benzyl-3,4-dihydrospiro[benzo[h]chromene-2,4’-piperidine]] here?
**A.** Its solubility is 20 to 40 µM (≈ 6.87 to 13.7 µg/mL).

**Q.** With c1ccc2c3c(ccc2c1)CCC1(CCN(CCC2CCCCC2)CC1)O3 [Compound 5e, 1’-(2-Cyclohexylethyl)-3,4-dihydrospiro[benzo[h]chromene-2,4’-piperidine]] as the molecule, how does the solubility ([4]; aqueous solution, pH 2) read?
**A.** The solubility was 40 to 80 µM (≈ 14.5 to 29.1 µg/mL).

**Q.** Which solubility ([4]; aqueous solution, pH 2) does the source give for Fc1ccc(CCN2CCC3(CCc4ccc5ccccc5c4O3)CC2)cc1F [Compound 5h, 1’-(3,4-Difluorophenethyl)-3,4-dihydrospiro[benzo[h]chromene-2,4’-piperidine]] here?
**A.** Its solubility is 20 to 40 µM (≈ 7.87 to 15.7 µg/mL).

**Q.** Which solubility ([4]; aqueous solution, pH 2) does the source give for OC(CN1CCC2(CCc3ccc4ccccc4c3O2)CC1)c1ccc(F)c(F)c1 (stereo not shown) [Compound 5i, 1-(3,4-Difluorophenyl)-2-(3,4-dihydrospiro[benzo[h]chromene-2,4’-piperidin]-1’-yl)ethanol] here?
**A.** The solubility was 40 to 80 µM (≈ 16.4 to 32.8 µg/mL).

**Q.** For O=C(Cc1ccc(F)c(F)c1)N1CCC2(CCc3ccc4ccccc4c3O2)CC1 [Compound 5j, 2-(3,4-Difluorophenyl)-1-(3,4-dihydrospiro[benzo[h]chromene-2,4’-piperidin]-1’ yl)ethanone], which “antimalarial activity / potency (in words)” value [1] is on record?
**A.** The value was “completely lost”.

**Q.** With O=C1C[C@@]2(CCCN(CCc3ccc(F)c(F)c3)C2)Oc2c1ccc1ccccc21 [Compound 10c, (R)-1’-(3,4-Difluorophenethyl)spiro[benzo[h]chromene-2,3’-piperidin]-4(3H)-one] as the molecule, how does the Selectivity [2] read?
**A.** The Selectivity was > 30.

**Q.** Which results are given for CCN1CCC[C@@]2(CC(O)c3ccc4ccccc4c3O2)C1 (stereo partly drawn) [Compound 11a, (2R)-1’-Ethyl-3,4-dihydrospiro[benzo[h]chromene-2,3’-piperidin]-4-ol]?
**A.** EC50 ([2]; Homo sapiens, HepG2, 48 h): > 20 µM; Selectivity [2]: >28.8
